Data taken from ChEMBL document CHEMBL4049418, “6-OH-Phenanthroquinolizidine Alkaloid and Its Derivatives Exert Potent Anticancer Activity by Delaying S Phase Progression” (J Med Chem, 2017).
Active and inactive are the calls of the source. No cut-off for these calls is given here.

Tests used:
[1] = test system: A549; assay: Antiproliferative activity against human A549 cells assessed as reduction in viability after 72 hrs by SRB assay; assay type: functional, cell-based; settings: A549, 72 h
Summary of the method: (§1)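 Cells seeded and dosed in triplicate for 72 h. Suspension lines (HL-60, K-562, K562/ADR, HL-60/MX2) were read by MTT: 5 mg/mL MTT stock added, 4 h at 37 °C, formazan dissolved in 10% SDS/5% isobutanol/10 mM HCl, A570. Adherent lines were read by SRB: fixed with cold 10% TCA, stained with 0.4% SRB in 1% acetic acid, A540. IC50 from four-parameter logistic fit; mean of ≥3 independent experiments.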

[2] = test system: Bel-7402; assay: Antiproliferative activity against human Bel7402 cells assessed as reduction in viability after 72 hrs by SRB assay; assay type: functional, cell-based; settings: Bel-7402, 72 h; summary of the method: as §1
[3] = test system: U-118-MG; assay: Antiproliferative activity against human U118MG cells after 72 hrs by SRB assay; assay type: functional, cell-based; settings: pooled result: one value given for 25 cell lines, strains, targets or settings
Summary of the method: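 Adherent cells seeded in 96-well plates and exposed in triplicate to compound for 72 h at 37 °C, humidified. Fixed with 10% ice-cold trichloroacetic acid, stained with 0.4% sulforhodamine B in 1% acetic acid, and absorbance read at 540 nm. IC50 fitted by four-parameter logistic; mean of at least three independent experiments.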

[4] = test system: HL-60; assay: Antiproliferative activity against human HL60 cells after 72 hrs by MTT assay; assay type: functional, cell-based; settings: HL-60, 72 h; summary of the method: as §1
[5] = test system: K562; assay: Antiproliferative activity against human K562 cells after 72 hrs by MTT assay; assay type: functional, cell-based; settings: K562, 72 h; summary of the method: as §1
[6] = test system: KB; assay: Antiproliferative activity against human KB cells after 72 hrs by SRB assay; assay type: functional, cell-based; summary of the method: as §1
[7] = test system: Bel-7402; assay: Inhibition of colony formation in human Bel7402 cells at 0.01 to 10 uM after 24 hrs by SRB staining-based plate colony formation assay; assay type: functional, cell-based
Summary of the method: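 BEL-7402 cells seeded at 200 per well, treated in triplicate 24 h, washed twice with PBS, then grown 12 days in fresh medium; colonies stained with SRB and those ≥1 mm diameter counted; three independent experiments, mean ± SD.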

[8] = test system: Bel-7402; assay: Inhibition of DNA synthesis in human Bel7402 cells assessed as reduction in BrdU incorporation preincubated for 1 hr followed by BrdU addition for 30 mins by FITC/propidium iodide staining based flow cytometry; assay type: functional, cell-based
Summary of the method: (§2)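 BEL-7402 cells (3 × 10⁵ per well) exposed to compounds 1 h, then labeled with 10 μM BrdU for 30 min; trypsinized, fixed in 70% ethanol at −20 °C ≥1 h, 2 N HCl 20 min, neutralized with 0.1 M borate, stained with anti-BrdU-FITC plus PI 30 min; BrdU-positive cells quantified by flow cytometry; three independent experiments, mean + SD.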

[9] = test system: Bel-7402; assay: Inhibition of DNA synthesis in human Bel7402 cells assessed as BrdU incorporation at 0.1 uM preincubated for 1 hr followed by BrdU addition for 30 mins by FITC/propidium iodide staining based flow cytometry (reference value: 35.5%); assay type: functional; design: scale not given: the % may be the effect or the level left; summary of the method: as §2
[10] = test system: Bel-7402; assay: Inhibition of DNA synthesis in human Bel7402 cells assessed as BrdU incorporation at 1 uM preincubated for 1 hr followed by BrdU addition for 30 mins by FITC/propidium iodide staining based flow cytometry (reference value: 35.5%); assay type: functional; design: scale not given: the % may be the effect or the level left; summary of the method: as §2
[11] = test system: Bel-7402; assay: Induction of apoptosis in human Bel7402 cells assessed as viable cells at 0.1 uM after 72 hrs by Annexin V/propidium iodide staining based flow cytometric analysis (reference value: 92.4%); assay type: functional; settings: Bel-7402, 72 h, read-out: Activity
[12] = test system: Bel-7402; assay: Induction of apoptosis in human Bel7402 cells assessed as early apoptotic cells at 0.1 uM after 72 hrs by Annexin V/propidium iodide staining based flow cytometric analysis (reference value: 3.66%); assay type: functional
Summary of the method: (§3)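 BEL-7402 cells (3 × 10⁵ per well, 6-well plates) exposed for 72 h. Harvested, PBS-washed, resuspended in cold binding buffer with annexin V–FITC and PI, and stained 15 min in the dark at room temperature. Early apoptotic, late apoptotic and necrotic fractions quantified by flow cytometry.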

[13] = test system: Bel-7402; assay: Induction of apoptosis in human Bel7402 cells assessed as late apoptotic cells at 0.1 uM after 72 hrs by Annexin V/propidium iodide staining based flow cytometric analysis (reference value: 3.6%); assay type: functional; summary of the method: as §3
[14] = test system: Bel-7402; assay: Induction of apoptosis in human Bel7402 cells assessed as necrotic cells at 0.1 uM after 72 hrs by Annexin V/propidium iodide staining based flow cytometric analysis (reference value: 0.38%); assay type: functional; summary of the method: as §3
[15] = test system: K562/Adr; assay: Antiproliferative activity against human K562/ADR cells after 72 hrs by MTT assay; assay type: functional, cell-based; summary of the method: as §1
[16] = Resistance factor, ratio of IC50 for human K562/ADR cells to IC50 for human K562 cells; assay type: functional
Summary of the method: (§4)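 72 h treatment in triplicate; suspended lines (HL-60, K-562, K562/ADR, HL-60/MX2) read by MTT (4 h, SDS/isobutanol/HCl solubilization, 570 nm); adherent KB and KB/VCR (MEM, 10% FBS) by SRB after TCA fixation (540 nm); IC₅₀ by four-parameter logistic fit, mean of ≥3 independent experiments.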

[17] = test system: HL60/MX2; assay: Antiproliferative activity against human HL60/MX2 cells after 72 hrs by MTT assay; assay type: functional, cell-based; settings: HL60/MX2, 72 h; summary of the method: as §1
[18] = Resistance factor, ratio of IC50 for human HL60/MX2 cells to IC50 for human HL60 cells; assay type: functional; summary of the method: as §4
[19] = Antiproliferative activity against human KB/VCR cells after 72 hrs by SRB assay; assay type: functional, cell-based; summary of the method: as §1
[20] = Resistance factor, ratio of IC50 for human KB/VCR cells to IC50 for human KB cells; assay type: functional; summary of the method: as §4
[21] = Growth inhibition of human KB-HU-R cells after 8 days by methylene blue-staining based spectrophotometry; assay type: functional; settings: 192 h
[22] = Selectivity ratio of IC50 for human MRC9 cells to IC50 for human A549 cells
Summary of the method: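 SRB assay: A549 (F-12, 10% FBS) and MRC-5/MRC-9 (EMEM, 10% FBS) treated in triplicate 72 h, fixed with ice-cold 10% TCA, stained with 0.4% SRB in 1% acetic acid, absorbance 540 nm; IC₅₀ by four-parameter logistic fit, mean of ≥3 independent experiments.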

[23] = test system: SMMC-7721; assay: Cell cycle arrest in human SMMC7721 cells assessed as delay in progression of S-phase to G2-phase at 1 to 10 nM pre-treated with aphidicolin for 16 hrs followed by compound addition measured after 24 hrs by propidium iodide staining-based flow cytometric method; assay type: functional
Summary of the method: (§5)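 Exponentially growing cells synchronized in early S phase with 0.2 μg/mL aphidicolin for 16 h. Cells released into fresh medium with or without compound for set times. Ethanol-fixed, stained with PI/RNase, and cell cycle distribution read by flow cytometry. Representative of three independent experiments.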

[24] = test system: Zip-177; assay: Cell cycle arrest in human Zip-177 cells assessed as delay in progression of S-phase to G2-phase at 1 to 10 nM pre-treated with aphidicolin for 16 hrs followed by compound addition measured after 24 hrs by propidium iodide staining-based flow cytometric method; assay type: functional; summary of the method: as §5
[25] = test system: KB; assay: Cell cycle arrest in human KB cells assessed as delay in progression of S-phase to G2-phase at 10 nM pre-treated with aphidicolin for 16 hrs followed by compound addition measured up to 12 hrs by propidium iodide staining-based flow cytometric method; assay type: functional; summary of the method: as §5

Row | Compound | IC50 [1] [nM] | IC50 [2] [nM] | IC50 [3] [nM] | IC50 [4] [nM] | IC50 [5] [nM] | IC50 [6] [nM] | inhibition [8] | Activity [9] [%] | viability at 0.1 µM [11] [%] | Activity [12] [%] | Activity [13] [%] | Activity [14] [%] | IC50 [15] [nM] | Ratio IC50 [16] | IC50 [17] [nM] | Ratio IC50 [18] | IC50 [19] [nM] | Ratio IC50 [20] | further results
1 | COc1cc2c3c(c4cc(OC)c(OC)cc4c2cc1OC)[C@H](O)[C@@H]1CCCN1C3 | 283 | 110 | 167 | 213 | 98.4 | 58.2 | Dose-dependent effect | 32.5 | 94.6 | 2.86 | 2.22 | 0.37 | 138 | 1.4 | 278 | 1.3 | 65.2 | 1.1 | inhibition [7]: Active; Activity [10]: 8.01%; GI50 [21]: 30 nM
2 | COc1cc2c3c(c4ccc(O)cc4c2cc1OC)CN1CCCC[C@@H]1C3 | 0.7 | 1.7 | 2.1 | 1.8 | 2.2 | 1.2 | Dose-dependent effect | 4.83 | 72.4 | 5.16 | 19.8 | 2.57 | 2.6 | 1.2 | 1.7 | 0.9 | 1 | 0.8 | Ratio IC50 [22]: 3 - 4; Activity [23]: Active; Activity [24]: Active; Activity [25]: Active
